Assay results from ChEMBL document CHEMBL4052614, “Novel 3',5'-diprenylated chalcones inhibited the proliferation of cancer cells in vitro by inducing cell apoptosis and arresting cell cycle phase” (Eur J Med Chem, 2017).
pIC50: −log10 of the molar value. The source made the active and inactive calls. The rule behind the calls is not given here.

Assays:
PC-3 [1] = assay: Growth inhibition of human PC3 cells at 5 umol/L after 48 hrs by MTT assay relative to control; assay type: functional; settings: for inhibition of growth at 5 µM: PC-3, 48 h, read-out: GI
How it was run: (§1)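 Cells kept in DMEM/10% FBS at 37 °C, 5% CO2, seeded at 4×10^3–8×10^3 cells/well, 24 h attachment, then 48 h with compound at 5 µmol/L. MTT (5 mg/mL solution) added for 4 h at 37 °C, formazan taken up in DMSO, A490 read. Percent inhibition as mean ± SD of three independent experiments. Doxorubicin as positive control.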

MDA-MB-231 = assay: Growth inhibition of human MDA-MB-231 cells at 5 umol/L after 48 hrs by MTT assay relative to control; assay type: functional; settings: for inhibition of growth at 5 µM: MDA-MB-231, 48 h, read-out: GI; how it was run: as §1
K562 [2] = assay: Growth inhibition of human K562 cells at 5 umol/L after 48 hrs by MTT assay relative to control; assay type: functional; settings: for inhibition of growth at 5 µM: K562, 48 h, read-out: GI; how it was run: as §1
HEL [3] = assay: Growth inhibition of HEL cells at 5 umol/L after 48 hrs by MTT assay relative to control; assay type: functional; settings: Homo sapiens; for inhibition of growth at 5 µM: read-out: GI; how it was run: as §1
HEL [4] = assay: Cytotoxicity against HEL cells after 48 hrs by MTT assay; assay type: functional, cell-based; settings: Homo sapiens
How it was run: (§2)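 Cells kept in DMEM/10% FBS at 37 °C, 5% CO2, seeded at 4×10^3–8×10^3 cells/well and left 24 h to adhere. Exposed 48 h to a range of concentrations. MTT (5 mg/mL solution) added for 4 h at 37 °C, formazan dissolved in DMSO, absorbance read at 490 nm. IC50 derived from concentration–inhibition relation. Doxorubicin as positive control.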

HEL [5] = assay: Induction of apoptosis in HEL cells assessed as viable cells at 5 umol/L after 48 hrs by annexin V-FITC/propidium iodide staining based flow cytometry (reference value: 93.1 to 94%); assay type: functional; settings: Homo sapiens, read-out: Activity
HEL [6] = assay: Induction of apoptosis in HEL cells assessed as early apoptotic cells at 5 umol/L after 48 hrs by annexin V-FITC/propidium iodide staining based flow cytometry (reference value: 2.6 to 4.2%); assay type: functional, Homo sapiens
HEL [7] = assay: Induction of apoptosis in HEL cells assessed as late apoptotic cells at 5 umol/L after 48 hrs by annexin V-FITC/propidium iodide staining based flow cytometry (reference value: 1.6 to 3.3%); assay type: functional, Homo sapiens
HEL [8] = assay: Induction of apoptosis in HEL cells assessed as necrotic cells at 5 umol/L after 48 hrs by annexin V-FITC/propidium iodide staining based flow cytometry (reference value: 0.3 to 1%); assay type: functional, Homo sapiens
HEL [9] = assay: Induction of apoptosis in HEL cells assessed as viable cells at 10 umol/L after 48 hrs by annexin V-FITC/propidium iodide staining based flow cytometry (reference value: 94%); assay type: functional; settings: Homo sapiens, read-out: Activity
HEL [10] = assay: Induction of apoptosis in HEL cells assessed as early apoptotic cells at 10 umol/L after 48 hrs by annexin V-FITC/propidium iodide staining based flow cytometry (reference value: 4.2%); assay type: functional, Homo sapiens
HEL [11] = assay: Induction of apoptosis in HEL cells assessed as late apoptotic cells at 10 umol/L after 48 hrs by annexin V-FITC/propidium iodide staining based flow cytometry (reference value: 1.6%); assay type: functional, Homo sapiens
HEL [12] = assay: Induction of apoptosis in HEL cells assessed as necrotic cells at 10 umol/L after 48 hrs by annexin V-FITC/propidium iodide staining based flow cytometry (reference value: 0.3%); assay type: functional, Homo sapiens
HEL [13] = assay: Cell cycle arrest in HEL cells assessed as decrease in G2 phase accumulation at 5 umol/L after 48 hrs by propidium iodide staining based flow cytometric method; assay type: functional; settings: Homo sapiens
How it was run: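 Cells grown in DMEM with 10% FBS and penicillin/streptomycin at 37 °C, 5% CO2, and passaged at least 3 times after thawing. Treated 48 h at 5 µmol/L, DMSO-treated controls. Harvested by trypsin, PBS-washed, fixed in ice-cold ethanol, blocked 1 h at 4 °C in 5% BSA/PBS, RNase 1 µg/mL 30 min at 37 °C, PI 20 µg/mL final. Phase percentages read from PI histograms. Mean ± SD, three independent experiments.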

HEL [14] = assay: Induction of morphological changes in HEL cells assessed as formation of apoptotic bodies at 5 umol/L after 48 hrs by inverted fluorescence microscopic analysis; assay type: functional, cell-based; settings: Homo sapiens
How it was run: (§3)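 Cells cultured in DMEM/10% FBS at 37 °C, 5% CO2. Exposed 48 h to 5 µmol/L compound alongside DMSO controls. Morphology (cell number, rounding, spacing, apoptotic bodies, spindle shape) observed under an inverted microscope with CCD camera.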

HEL [15] = assay: Induction of morphological changes in HEL cells assessed as reduction in cell number at 5 umol/L after 48 hrs by inverted fluorescence microscopic analysis; assay type: functional, cell-based; settings: Homo sapiens; how it was run: as §3
PC-3 [16] = assay: Cytotoxicity against human PC3 cells after 48 hrs by MTT assay; assay type: functional, cell-based; settings: PC-3, 48 h; how it was run: as §2
K562 [17] = assay: Cytotoxicity against human K562 cells after 48 hrs by MTT assay; assay type: functional, cell-based; settings: K562, 48 h; how it was run: as §2

SMILES | inhibition of growth at 5 µM (PC-3 [1]) | inhibition of growth at 5 µM (MDA-MB-231) | growth inhibition (GI) (K562 [2]) | growth inhibition (GI) (HEL [3]) | inhibition of growth at 5 µM (K562 [2]) | inhibition of growth at 5 µM (HEL [3]) | other results
C=CCOc1ccc(/C=C/C(=O)c2cc(CC=C(C)C)c(OC)c(CC=C(C)C)c2O)cc1OCC | 13.4% | 27.7% | inactive | inactive |  |  | 
COc1ccc(/C=C/C(=O)c2cc(CC=C(C)C)c(OC)c(CC=C(C)C)c2O)cc1OC | 10.6% | 19% |  | inactive | 7.5% |  | 
COc1ccc(/C=C/C(=O)c2cc(CC=C(C)C)c(OC)c(CC=C(C)C)c2O)cc1[N+](=O)[O-] | 21.2% | 23.4% |  |  | 23% | 85.4% | Activity (HEL [4]): Dose-dependent effect; pIC50 (HEL [4]): 5.36; viability at 5 µM (HEL [5]): 90%; Activity (HEL [6]): 5.3%; Activity (HEL [7]): 3.9%; Activity (HEL [8]): 0.8%; viability at 10 µM (HEL [9]): 30.6%; Activity (HEL [10]): 11.6%; Activity (HEL [11]): 47.6%; Activity (HEL [12]): 10.1%; Activity (HEL [13]): Active; Activity (HEL [14]): inactive; Activity (HEL [15]): Active
COc1c(CC=C(C)C)cc(C(=O)/C=C/c2cccn2C)c(O)c1CC=C(C)C | 11.7% | 33.8% |  | inactive | 9.9% |  | 
COc1cc(/C=C/C(=O)c2cc(CC=C(C)C)c(OC)c(CC=C(C)C)c2O)ccc1OC(=O)c1ccc(C)s1 | 19.2% | 19.6% |  | inactive | 6.3% |  | 
CCOc1cc(/C=C/C(=O)c2cc(CC=C(C)C)c(OC)c(CC=C(C)C)c2O)ccc1OC(=O)/C=C/c1ccncc1 | 13.5% |  | inactive | inactive |  |  | growth inhibition (GI) (MDA-MB-231): inactive
COc1cccc2c1C(=O)c1c(O)c3c(c(O)c1C2=O)C[C@@](O)(C(=O)CO)C[C@@H]3O[C@H]1C[C@H](N)[C@H](O)[C@H](C)O1 [DOXORUBICIN] | 89.7% | 87.1% |  |  | 90.6% | 89.2% | pIC50 (PC-3 [16]): 5.58; pIC50 (K562 [17]): 5.62; pIC50 (HEL [4]): 5.67
COc1cc(/C=C/C(=O)c2cc(CC=C(C)C)c(OC)c(CC=C(C)C)c2O)ccc1OC(=O)c1cccnc1 | 23% |  | inactive |  |  | 5.7% | growth inhibition (GI) (MDA-MB-231): inactive
CCOc1cc(/C=C/C(=O)c2cc(CC=C(C)C)c(OC)c(CC=C(C)C)c2O)ccc1OC(=O)c1cccs1 | 21.4% | 7.4% | inactive |  |  | 4% | 
CCOc1cc(/C=C/C(=O)c2cc(CC=C(C)C)c(OC)c(CC=C(C)C)c2O)ccc1OC(=O)c1ccc(Cl)s1 | 34.3% |  | inactive | inactive |  |  | growth inhibition (GI) (MDA-MB-231): inactive
COc1ccc(/C=C/C(=O)c2cc(CC=C(C)C)c(OC)c(CC=C(C)C)c2O)cc1Br | 20.9% | 30.2% |  | inactive | 18.9% |  | 
COc1ccc(/C=C/C(=O)c2cc(CC=C(C)C)c(OC)c(CC=C(C)C)c2O)cc1Cl | 31.8% | 26.5% |  |  | 31.9% | 11.7% | 
COc1cc(/C=C/C(=O)c2cc(CC=C(C)C)c(OC)c(CC=C(C)C)c2O)cc(OC)c1OC | 15% | 26.2% | inactive |  |  | 23.6% | 
CCOc1cc(/C=C/C(=O)c2cc(CC=C(C)C)c(OC)c(CC=C(C)C)c2O)ccc1OC(=O)c1ccco1 | 12.7% |  | inactive | inactive |  |  | growth inhibition (GI) (MDA-MB-231): inactive
CCOc1cc(/C=C/C(=O)c2cc(CC=C(C)C)c(OC)c(CC=C(C)C)c2O)ccc1OCOC | 13.1% | 29.9% | inactive |  |  | 6.3% | 
COc1ccc(/C=C/C(=O)c2cc(CC=C(C)C)c(OC)c(CC=C(C)C)c2O)cc1 | 24.6% | 14.5% |  |  | 32% | 29.5% | 
COc1cc(/C=C/C(=O)c2cc(CC=C(C)C)c(OC)c(CC=C(C)C)c2O)ccc1O | 26% | 19.3% | inactive |  |  | 22.2% | 
COc1ccc(/C=C/C(=O)c2cc(CC=C(C)C)c(OC)c(CC=C(C)C)c2O)cc1F |  | 12.1% |  |  | 19.3% | 12.3% | growth inhibition (GI) (PC-3 [1]): inactive
COc1cc(/C=C/C(=O)c2cc(CC=C(C)C)c(OC)c(CC=C(C)C)c2O)ccc1OC(=O)c1ccc(N(C)C)cc1 | 36.5% | 38.5% |  | inactive | 8.1% |  | 
COc1c(CC=C(C)C)cc(C(=O)/C=C/c2ccc(N(C)C)cc2)c(O)c1CC=C(C)C | 11.6% | 21.5% | inactive | inactive |  |  | 
COCOc1ccc(/C=C/C(=O)c2cc(CC=C(C)C)c(OC)c(CC=C(C)C)c2O)cc1OC | 17.3% | 14% |  | inactive | 3.9% |  | 
CCOc1cc(/C=C/C(=O)c2cc(CC=C(C)C)c(OC)c(CC=C(C)C)c2O)ccc1O | 25.6% | 33.5% |  |  | 10.2% | 12.7% | 
COc1cc(/C=C/C(=O)c2cc(CC=C(C)C)c(OC)c(CC=C(C)C)c2O)ccc1OC(=O)Cc1cc2ccccc2[nH]1 | 29.9% | 28.3% | inactive | inactive |  |  | 
